Reference: ChEMBL document CHEMBL5321206, “New amidine-benzenesulfonamides as iNOS inhibitors for the therapy of the triple negative breast cancer” (Eur J Med Chem, 2023)
pEC50, pIC50: −log10 of the molar value. The source made the active and inactive calls. No cut-off for these calls is given here.

Legend:
[1] = target: T1, Nitric oxide synthase, inducible (Homo sapiens, UniProt P35228); experiment: Inhibition of N-terminal his6-tagged recombinant human iNOS expressed in Escherichia coli at 1 uM preincubated for 15 mins followed by NADPH addition and measured after 30 mins by HPLC analysis relative to control; conditions: time 45.0 min
T1 sequence (P35228 whole entry): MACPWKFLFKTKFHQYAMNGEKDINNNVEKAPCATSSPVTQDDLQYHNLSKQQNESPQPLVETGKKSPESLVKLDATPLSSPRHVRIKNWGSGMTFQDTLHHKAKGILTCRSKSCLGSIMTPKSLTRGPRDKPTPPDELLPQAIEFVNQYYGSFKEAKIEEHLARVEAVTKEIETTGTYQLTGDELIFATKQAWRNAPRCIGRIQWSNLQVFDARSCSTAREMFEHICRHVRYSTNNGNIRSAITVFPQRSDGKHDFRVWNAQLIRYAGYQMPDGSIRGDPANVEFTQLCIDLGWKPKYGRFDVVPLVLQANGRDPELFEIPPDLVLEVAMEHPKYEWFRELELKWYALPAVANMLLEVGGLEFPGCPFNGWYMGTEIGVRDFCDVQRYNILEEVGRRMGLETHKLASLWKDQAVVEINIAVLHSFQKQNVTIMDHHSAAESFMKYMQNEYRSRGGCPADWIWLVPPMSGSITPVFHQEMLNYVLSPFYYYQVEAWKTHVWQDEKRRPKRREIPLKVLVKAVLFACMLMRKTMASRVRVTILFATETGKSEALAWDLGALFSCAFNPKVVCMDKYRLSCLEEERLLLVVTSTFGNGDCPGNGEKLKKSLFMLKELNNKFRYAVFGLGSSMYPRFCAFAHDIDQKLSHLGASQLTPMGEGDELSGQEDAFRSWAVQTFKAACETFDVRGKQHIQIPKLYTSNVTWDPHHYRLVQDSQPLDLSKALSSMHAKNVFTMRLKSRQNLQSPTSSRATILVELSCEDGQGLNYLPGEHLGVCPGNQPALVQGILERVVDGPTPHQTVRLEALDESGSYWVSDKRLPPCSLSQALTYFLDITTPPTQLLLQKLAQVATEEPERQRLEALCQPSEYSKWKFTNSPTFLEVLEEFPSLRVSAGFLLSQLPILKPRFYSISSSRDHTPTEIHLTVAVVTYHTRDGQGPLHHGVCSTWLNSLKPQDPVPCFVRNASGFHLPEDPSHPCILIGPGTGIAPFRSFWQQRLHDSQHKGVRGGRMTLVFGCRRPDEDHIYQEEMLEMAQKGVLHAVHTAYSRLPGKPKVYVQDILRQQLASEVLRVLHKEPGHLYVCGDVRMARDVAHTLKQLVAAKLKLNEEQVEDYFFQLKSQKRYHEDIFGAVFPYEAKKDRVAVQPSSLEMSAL
How it was run: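 Recombinant human iNOS in 100 mM HEPES pH 7.4 with 0.1 mM CaCl2, 1 mM DTT, 0.5 mg/mL BSA, 10 μM FMN, 10 μM FAD, 30 μM BH4, 10 μg/mL calmodulin and 10 μM L-Arg. Compound pre-incubated 15 min at 37 °C. NADPH added to start the reaction, run 30 min at 37 °C, stopped with cold CH3CN. Product measured by OPA/NAC derivatization and fluorescence HPLC (ex 335/em 439 nm). […] IC50 from seven concentrations in triplicate, mean ± SD.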

[2] = target: T2, Nitric oxide synthase 3 (Bos taurus) (UniProt P29473); experiment: Inhibition of full length N-terminal his-tagged bovine eNOS (2 to 1205 residues) expressed in Escherichia coli at 10 uM preincubated for 15 mins followed by NADPH addition and measured after 30 mins by HPLC analysis relative to control; conditions: time 45.0 min
T2 sequence (whole entry): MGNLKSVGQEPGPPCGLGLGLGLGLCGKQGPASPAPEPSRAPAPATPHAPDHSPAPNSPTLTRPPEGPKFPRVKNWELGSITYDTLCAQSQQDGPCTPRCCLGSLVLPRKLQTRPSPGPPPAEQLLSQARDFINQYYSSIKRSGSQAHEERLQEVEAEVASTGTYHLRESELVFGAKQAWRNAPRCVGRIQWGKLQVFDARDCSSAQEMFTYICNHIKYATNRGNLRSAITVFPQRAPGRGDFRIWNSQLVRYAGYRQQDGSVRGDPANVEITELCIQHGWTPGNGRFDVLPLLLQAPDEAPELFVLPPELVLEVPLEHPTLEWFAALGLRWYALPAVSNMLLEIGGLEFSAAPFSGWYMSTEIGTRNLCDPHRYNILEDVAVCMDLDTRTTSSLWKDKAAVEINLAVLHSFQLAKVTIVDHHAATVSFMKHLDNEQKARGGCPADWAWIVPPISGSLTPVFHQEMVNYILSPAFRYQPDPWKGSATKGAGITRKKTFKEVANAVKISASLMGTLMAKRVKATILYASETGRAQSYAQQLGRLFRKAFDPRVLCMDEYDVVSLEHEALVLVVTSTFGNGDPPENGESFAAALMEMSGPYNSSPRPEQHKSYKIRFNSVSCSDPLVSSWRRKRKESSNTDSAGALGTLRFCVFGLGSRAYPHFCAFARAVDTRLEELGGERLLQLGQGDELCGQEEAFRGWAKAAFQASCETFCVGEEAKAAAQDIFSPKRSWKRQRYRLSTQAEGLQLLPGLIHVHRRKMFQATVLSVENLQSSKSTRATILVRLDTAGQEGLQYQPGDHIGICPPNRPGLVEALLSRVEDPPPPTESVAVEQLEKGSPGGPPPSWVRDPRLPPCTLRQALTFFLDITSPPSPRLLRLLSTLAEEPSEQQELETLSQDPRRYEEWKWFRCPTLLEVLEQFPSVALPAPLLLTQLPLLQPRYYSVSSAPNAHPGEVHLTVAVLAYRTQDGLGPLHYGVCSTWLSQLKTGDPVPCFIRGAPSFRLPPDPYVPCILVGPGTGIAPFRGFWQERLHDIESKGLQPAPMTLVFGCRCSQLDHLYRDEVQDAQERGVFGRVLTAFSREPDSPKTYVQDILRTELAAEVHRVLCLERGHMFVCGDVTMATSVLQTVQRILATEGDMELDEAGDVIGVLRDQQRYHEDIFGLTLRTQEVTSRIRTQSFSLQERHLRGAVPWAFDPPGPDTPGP
How it was run: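 Recombinant bovine eNOS in HEPES buffer with 2 mM CaCl2 plus the same cofactor mix as the iNOS assay (DTT, BSA, FMN, FAD, BH4, calmodulin, 10 μM L-Arg). Compound pre-incubated 15 min at 37 °C. NADPH-started reaction run 30 min at 37 °C, quenched with cold CH3CN. Read by OPA/NAC fluorescence HPLC. […] IC50 from seven concentrations in triplicate.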

[3] = target: T1, Nitric oxide synthase, inducible; experiment: Inhibition of iNOS (unknown origin)
[4] = target: T1, Nitric oxide synthase, inducible; experiment: Inhibition of N-terminal his6-tagged recombinant human iNOS expressed in Escherichia coli preincubated for 15 mins followed by NADPH addition and measured after 30 mins by HPLC analysis
How it was run: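 Recombinant human iNOS in 100 mM HEPES pH 7.4 with 0.1 mM CaCl2, 1 mM DTT, 0.5 mg/mL BSA, 10 μM FMN, 10 μM FAD, 30 μM BH4, 10 μg/mL calmodulin and 10 μM L-Arg. NADPH added to start the reaction, run 30 min at 37 °C, stopped with cold CH3CN. IC50 from seven concentrations in triplicate, mean ± SD.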

Nitric oxide synthase 3 = target: T3, Nitric oxide synthase 3 (Bos taurus, UniProt P29473); experiment: Inhibition of full length N-terminal his-tagged bovine eNOS (2 to 1205 residues) expressed in Escherichia coli preincubated for 15 mins followed by NADPH addition and measured after 30 mins by HPLC analysis
T3 sequence (P29473 whole entry): T2 sequence (whole entry)
How it was run: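 Recombinant bovine eNOS in HEPES buffer with 2 mM CaCl2 plus the same cofactor mix as the iNOS assay (DTT, BSA, FMN, FAD, BH4, calmodulin, 10 μM L-Arg). NADPH-started reaction run 30 min at 37 °C, quenched with cold CH3CN. Read by OPA/NAC fluorescence HPLC. IC50 from seven concentrations in triplicate.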

MDA-MB-231 [5] = experiment: Antiproliferative activity against human MDA-MB-231 cells assessed as reduction in cell viability measured after 5 days by PrestoBlue reagent based assay; format: functional; conditions: MDA-MB-231, 120 h
How it was run: (§1)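 MDA-MB-231 cells grown in DMEM with 10% FBS and 2 mM L-glutamine. Seeded 2000 cells/well, grown 24 h, then treated 5 days over 0.001–100 μM in triplicate wells. Read with PrestoBlue (10% v/v, 120 min), fluorescence ex 540/em 590 nm. Normalized to 0.1% DMSO controls. EC50 from sigmoidal variable-slope fit, mean ± SD, n = 3 independent experiments.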

MDA-MB-231 [6] = experiment: Antiproliferative activity against human MDA-MB-231 cells assessed as reduction in cell viability upto 100 uM measured after 5 days by PrestoBlue reagent based assay; format: functional; conditions: time 5.0 day; how it was run: as §1
MCF-12A [7] = experiment: Antiproliferative activity against human MCF-12A cells assessed as reduction in cell viability measured after 5 days by PrestoBlue reagent based assay; format: functional; conditions: 120 h
How it was run: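 MCF-12A cells (DMEM/F12 1:1, 5% equine serum, EGF, hydrocortisone, cholera toxin, insulin) seeded 2000 cells/well, grown 24 h, then exposed 5 days to 0.001–100 μM in triplicate. Read with PrestoBlue (10% v/v, 120 min), ex 540/em 590 nm. Normalized to 0.1% DMSO controls. EC50 from sigmoidal variable-slope fit, mean ± SD of 3 independent experiments.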

MCF-12A [8] = experiment: Antiproliferative activity against human MCF-12A cells assessed as reduction in cell viability at 50 uM measured after 5 days by PrestoBlue reagent based assay relative to control; format: functional; conditions: time 5 day
How it was run: (§2)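 MCF-12A cells grown in DMEM/F12 (1:1) with 5% equine serum, EGF, hydrocortisone, cholera toxin and insulin, at 37 °C and 5% CO2. Seeded 2000 cells/well in triplicate and grown 24 h, then treated 5 days. Read with PrestoBlue (10% v/v, 120 min), fluorescence ex 540/em 590 nm. Viability normalized to 0.1% DMSO-treated cells (100%).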

MCF-12A [9] = experiment: Antiproliferative activity against human MCF-12A cells assessed as reduction in cell viability at 25 uM measured after 5 days by PrestoBlue reagent based assay relative to control; format: functional; conditions: time 5.0 day; how it was run: as §2
MDA-MB-231 [10] = experiment: Inhibition of cell migration in human MDA-MB-231 cells assessed as reduction in cell motility incubated for 24 hrs by scratch wound healing assay; format: functional, cell-based
How it was run: (§3)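 MDA-MB-231 cells seeded 20×10^4 cells/well, incubated 12 h, then serum-starved (1% FBS) for 24 h. Monolayer scratched with a pipette tip, washed with PBS and treated at 25 μM in starvation medium, with 0.1% DMSO as control. Wound imaged at 0 and 24 h (4× objective). Wound area measured to give percent closure.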

MDA-MB-231 [11] = experiment: Inhibition of cell migration in human MDA-MB-231 cells assessed as reduction in wound closure incubated for 24 hrs by microscopic analysis; format: functional; design: scale not given: the % may be the effect or the level left; how it was run: as §3
[12] = Metabolic stability in rat liver microsome assessed as half life pretreated for 5 mins followed by NADPH and measured after 60 mins by HPLC analysis; format: ADME; conditions: liver microsomes, time 65 min
How it was run: (§4)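 Compound from 2 mM DMSO stock diluted in PBS with Sprague–Dawley rat liver microsomes and warmed 5 min at 37 °C. NADPH (10 mM stock) added, incubated 60 min at 37 °C, quenched with cold CH3CN and centrifuged. At least three repeats, verapamil as positive control. CLint scaled using 45 mg microsomal protein/g liver and 40 g liver/kg body weight.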

[13] = Metabolic stability in rat liver microsome assessed as hepatic clearance pretreated for 5 mins followed by NADPH and measured after 60 mins by HPLC analysis; format: ADME; conditions: liver microsomes, time 65 min; how it was run: as §4
MDA-MB-231 (human) = experiment: Potency index, ratio of 1400W EC50 to test compound EC50 for antiproliferative activity against human MDA-MB-231 cells assessed as reduction in cell viability measured after 5 days by PrestoBlue reagent based assay; conditions: time 5 day

Row | inhibition [1] | inhibition [2] | Compound | also measured
1 | inactive | inactive | CC(=N)NCc1cccc(CNS(=O)(=O)c2ccc(C)cc2)c1 | –
2 | 71% | 35% | N=C(NCc1cccc(CNS(=O)(=O)c2ccc([N+](=O)[O-])cc2)c1)c1ccccc1 | –
3 | 72% | 18% | Cc1ccc(S(=O)(=O)NCc2cccc(CNC(=N)c3ccc(Cl)cc3)c2)cc1 | –
4 | – | – | COC(=O)[C@@H](N)CCCNC(=N)N[N+](=O)[O-] [L-NAME] | pIC50 [3]: 4.87
5 | 52% | inactive | N=C(NCc1ccc(NS(=O)(=O)c2ccc([N+](=O)[O-])cc2)cc1)c1ccccc1 | pIC50 [4]: 6.08; pIC50 (Nitric oxide synthase 3): < 4.30; pEC50 (MDA-MB-231 [5]): < 4.00; Activity (MDA-MB-231 [6]): inactive
6 | 69% | 46% | N=C(NCc1ccc(NS(=O)(=O)c2ccc([N+](=O)[O-])cc2)cc1)c1ccc(Cl)cc1 | –
7 | 83% | inactive | Br.Cc1ccc(S(=O)(=O)NCc2cccc(CNC(=N)c3ccccc3)c2)cc1 | pIC50 [4]: 7.19; pIC50 (Nitric oxide synthase 3): < 4.30; pEC50 (MDA-MB-231 [5]): 4.61; pEC50 (MCF-12A [7]): 4.10; Activity (MCF-12A [8]): 91%; Activity (MCF-12A [9]): inactive; Activity (MDA-MB-231 [10]): Active; Activity (MDA-MB-231 [11]): 15%; half-life [12]: 38 min; CLint scaled [13]: 39.6 mL/min/kg; Ratio EC50 (MDA-MB-231 (human)): 4
8 | inactive | inactive | N=C(NCc1ccc(NS(=O)(=O)c2ccc([N+](=O)[O-])cc2)cc1)c1ccc(C(F)(F)F)cc1 | –
9 | 59% | 28% | Cc1ccc(S(=O)(=O)NCc2cccc(CNC(=N)c3ccc(C(F)(F)F)cc3)c2)cc1 | –
10 | 65% | 19% | N=C(NCc1cccc(CNS(=O)(=O)c2ccc([N+](=O)[O-])cc2)c1)c1ccc(Cl)cc1 | –
11 | inactive | inactive | CC(=N)NCc1ccc(NS(=O)(=O)c2ccc([N+](=O)[O-])cc2)cc1 | –
12 | 72% | 26% | N=C(NCc1cccc(CNS(=O)(=O)c2ccc([N+](=O)[O-])cc2)c1)c1ccc(C(F)(F)F)cc1 | –
13 | – | – | CC(=N)NCc1cccc(CN)c1 [1400W] | pEC50 (MDA-MB-231 [5]): < 4.00
